Assay results from ChEMBL document CHEMBL3526021, “NADPH-cytochrome P450 oxidoreductase: roles in physiology, pharmacology, and toxicology” (Drug Metab Dispos, 2013).

Legend:
Mus musculus = test: AUC (0 to infinity) in Por lox/lox wild type mouse at 2.5 mg/kg, po treated 10 days after 40 mg/kg, ip 3-methylcholanthrene administration by liquid chromatography-tandem mass spectrometry; assay type: ADME, organism-based, Plasma; conditions: in vivo, 240 h
Procedure, shortened: (§1)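 Adult male mice (n = 3): Por lox/lox wild type, or RCN (Por lox/lox plus Cre under CYP1A1 promoter). Pretreated i.p. in corn oil with either 3-MC 40 mg/kg as a single dose, or BNF 80 mg/kg daily for 4 days. After 10 days, oral dosing at 2.5 mg/kg. Serial tail-vein blood was analysed by LC-MS/MS for parent drug; mean ± SD.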

[1] = AUC (0 to infinity) in liver Por deleted-reductase conditional null mouse at 2.5 mg/kg, po treated 10 days after 40 mg/kg, ip 3-methylcholanthrene administration by liquid chromatography-tandem mass spectrometry; assay type: ADME, organism-based; conditions: in vivo; procedure, shortened: as §1
[2] = AUC (0 to last) in Por lox/lox wild type mouse at 2.5 mg/kg, po treated 10 days after 40 mg/kg, ip 3-methylcholanthrene administration by liquid chromatography-tandem mass spectrometry; assay type: ADME, organism-based; conditions: plasma; procedure, shortened: as §1
[3] = AUC (0 to last) in liver Por deleted-reductase conditional null mouse at 2.5 mg/kg, po treated 10 days after 40 mg/kg, ip 3-methylcholanthrene administration by liquid chromatography-tandem mass spectrometry; assay type: ADME, organism-based; conditions: in vivo; procedure, shortened: as §1
[4] = Cmax in Por lox/lox wild type mouse at 2.5 mg/kg, po treated 10 days after 40 mg/kg, ip 3-methylcholanthrene administration by liquid chromatography-tandem mass spectrometry; assay type: ADME, organism-based; conditions: in vivo; procedure, shortened: as §1
[5] = Cmax in liver Por deleted-reductase conditional null mouse at 2.5 mg/kg, po treated 10 days after 40 mg/kg, ip 3-methylcholanthrene administration by liquid chromatography-tandem mass spectrometry; assay type: ADME, organism-based; conditions: in vivo; procedure, shortened: as §1
[6] = Clearance in liver Por deleted-reductase conditional null mouse at 2.5 mg/kg, po treated 10 days after 40 mg/kg, ip 3-methylcholanthrene administration by liquid chromatography-tandem mass spectrometry; assay type: ADME, organism-based; conditions: in vivo; procedure, shortened: as §1
[7] = AUC (0 to infinity) in Por lox/lox wild type mouse at 2.5 mg/kg, po treated 10 days after 80 mg/kg, ip beta-naphthoflavone administration by liquid chromatography-tandem mass spectrometry; assay type: ADME, organism-based; conditions: plasma; procedure, shortened: as §1
[8] = AUC (0 to infinity) in liver and gut Por deleted-reductase conditional null mouse at 2.5 mg/kg, po treated 10 days after 80 mg/kg, ip beta-naphthoflavone administration by liquid chromatography-tandem mass spectrometry; assay type: ADME, organism-based; conditions: in vivo; procedure, shortened: as §1
[9] = AUC (0 to last) in Por lox/lox wild type mouse at 2.5 mg/kg, po treated 10 days after 80 mg/kg, ip beta-naphthoflavone administration by liquid chromatography-tandem mass spectrometry; assay type: ADME, organism-based; conditions: plasma; procedure, shortened: as §1
[10] = AUC (0 to last) in liver and gut Por deleted-reductase conditional null mouse at 2.5 mg/kg, po treated 10 days after 80 mg/kg, ip beta-naphthoflavone administration by liquid chromatography-tandem mass spectrometry; assay type: ADME, organism-based; conditions: in vivo; procedure, shortened: as §1
[11] = Cmax in Por lox/lox wild type mouse at 2.5 mg/kg, po treated 10 days after 80 mg/kg, ip beta-naphthoflavone administration by liquid chromatography-tandem mass spectrometry; assay type: ADME, organism-based; conditions: in vivo; procedure, shortened: as §1
[12] = Cmax in liver and gut Por deleted-reductase conditional null mouse at 2.5 mg/kg, po treated 10 days after 80 mg/kg, ip beta-naphthoflavone administration by liquid chromatography-tandem mass spectrometry; assay type: ADME, organism-based; conditions: in vivo; procedure, shortened: as §1
[13] = Clearance in Por lox/lox wild type mouse at 2.5 mg/kg, po treated 10 days after 80 mg/kg, ip beta-naphthoflavone administration by liquid chromatography-tandem mass spectrometry; assay type: ADME, organism-based; conditions: in vivo; procedure, shortened: as §1
[14] = Clearance in liver and gut Por deleted-reductase conditional null mouse at 2.5 mg/kg, po treated 10 days after 80 mg/kg, ip beta-naphthoflavone administration by liquid chromatography-tandem mass spectrometry; assay type: ADME, organism-based; conditions: in vivo; procedure, shortened: as §1
in vivo [15] = conditions: mouse, po, 2.5 mg/kg
in vivo [16] = conditions: mouse, po, 2.5 mg/kg; remark: listed apart in the source
in vivo [17] = conditions: mouse, po, 2.5 mg/kg; remark: listed apart in the source
in vivo [18] = conditions: mouse, po, 2.5 mg/kg; remark: listed apart in the source

`Cc1ncc2n1-c1ccc(Cl)cc1C(c1ccccc1F)=NC2` [MIDAZOLAM] gave an AUC (Mus musculus) of 8.7 µg·min/mL, an AUC(0-inf) [1] of 2250 ng·h/mL and an AUC(0-t) at 240 h [2] of 125 ng·h/mL. It also gave an AUC(0-t) at 240 h [3] of 2100 ng·h/mL, a Cmax [4] of 110 ng/mL and a Cmax [5] of 900 ng/mL. It also gave a CL/F [6] of 26.8 mL/min/kg, an AUC(0-inf) [7] of 278 ng·h/mL and an AUC(0-inf) [8] of 5830 ng·h/mL. It also gave an AUC(0-t) at 240 h [9] of 228 ng·h/mL, an AUC(0-t) at 240 h [10] of 5520 ng·h/mL and a Cmax [11] of 140 ng/mL. For the same molecule, the Cmax [12] was 2300 ng/mL, the CL/F [13] was 180 mL/min/kg and the CL/F [14] was 9.3 mL/min/kg. For the same molecule, the half-life at 240 h (in vivo [15]) was 1.13 h, the half-life at 240 h (in vivo [16]) was 2.13 h and the half-life at 240 h (in vivo [17]) was 1.92 h. For the same molecule, the half-life at 240 h (in vivo [18]) was 1.9 h.
